# According to the array DNA melting data of Ke et al. (doi:10.1101/2024.01.08.574731):
# Columns and labels:
# [1] = melting temperature; fluorescence melt of hairpins on a sequencing array, two-state fit, raised by 9.35 °C to match UV melts; conditions: sodium 0.088 M
# Summary of the method: (§1)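 Bootstrapped two-state fits yielded melting temperature and folding enthalpy for library hairpins. Cy3 fluorescence, with annealed Cy3 and quencher oligos, was imaged on a sequenced MiSeq flow cell in 50 mM Na-HEPES pH 8.0, 25 mM NaCl in 2.5 °C steps up to 60 °C, and normalised to pre-quench Cy3 and to control constructs. Four replicates were combined by inverse variance, and fitted temperatures were raised by 9.35 °C to match UV melts.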
# [2] = folding enthalpy; higher = less favourable; fluorescence melt of hairpins on a sequencing array, two-state fit; conditions: sodium 0.088 M
# Summary of the method: as §1
Sequence,Tm [1],folding enthalpy [2]
GCAATGCGAAAGCAGGGC ((..(((....)))..)),60.9 °C,-25.4 kcal/mol
GCCTCTGGAAACAAAGGC ((((.((....)).)))),36.1 °C,-26.1 kcal/mol
GTACGTGGAAACGCGTAC (((((.(....).))))),52.7 °C,-32.2 kcal/mol
GCGTCGACACGC ((((....)))),51.7 °C,-21.5 kcal/mol
GATGTCGGAAACGGTATC (((..((....))..))),31.6 °C,-21.2 kcal/mol
GGCATATCGAAAGATGCC (((..(((....)))))),50.1 °C,-29 kcal/mol
GATCTTTGGAAAGATC ((((((....)))))),42.7 °C,-31.5 kcal/mol
GAGTTCGGAAACAAACTC (((((.(....).))))),34 °C,-27.5 kcal/mol
GGCGCAGGAAACCGCACC ((.((.(....).)).)),39 °C,-27.5 kcal/mol
GTGGGCCGAAAGGCTCAC (((.(((....))).))),69.2 °C,-29.6 kcal/mol
GCGGTTATCCGC ((((....)))),59 °C,-30 kcal/mol
GTTGGGGGAAACCTCGAC ((.(.((....)).).)),34.7 °C,-23.5 kcal/mol
GGAACAACGAAAGTTTCC (((..(((....)))))),29.9 °C,-15.5 kcal/mol
GCGAACCCGAAAGGGCGC (((..(((....)))))),55.5 °C,-21.4 kcal/mol
GTGAGGCGAAAGCCCAC (((.(((....)))))),61.8 °C,-18.4 kcal/mol
GGCTTTGGAAACAGAGTC (.((.((....)).)).),29.3 °C,-10.1 kcal/mol
GTCGTTGGAAACAACAAC ((.((((....)))).)),34.8 °C,-17.7 kcal/mol
GGGATTACGAAAGTACCC (((..(((....)))))),34.1 °C,-17.1 kcal/mol
GCGCAGCGAAAGCAACGC (((..((....))..))),49.6 °C,-10.2 kcal/mol
GGACGGGGAAACCCGCCC ((.((((....)))).)),58.7 °C,-34.1 kcal/mol
GCTTGGCGAAAGCAACGC ((.(.((....)).).)),33.5 °C,-10.5 kcal/mol
GCTGACGAAAGTCGAAGC ((((((....)))..))),48.5 °C,-19.1 kcal/mol
CGTGACGGAAACGTAACG (((.(((....))).))),50.3 °C,-37.4 kcal/mol

Sequence,Tm [1],folding enthalpy [2]
CGACCGGAAACGGATCG ((((((....))).))),48.5 °C,-33.3 kcal/mol
GGATCCGAAAGGAACTCC ((((((....)))..))),34.7 °C,-13.3 kcal/mol
GCTCGTCCGAAAGGAAGC (((..(((....)))))),36.6 °C,-8.41 kcal/mol
GGCAGCGGAAACGCTACC ((.((((....)))).)),54 °C,-22.8 kcal/mol
GATCGTTCGTACGATC ((((((....)))))),55.5 °C,-44.1 kcal/mol
GTGAATCGAAAGATGCAC (((.(((....))).))),50.3 °C,-31.4 kcal/mol
GATCGGAGGTCCGATC ((((((....)))))),57.6 °C,-31.5 kcal/mol
GAATGTGGAAACGCATTC (((((.(....).))))),46 °C,-37.5 kcal/mol
GACAGCGAAAGCTAGGTC ((((((....)))..))),39.4 °C,-18.4 kcal/mol
GAGTGTGGAAACGCATTC ((.((.(....).)).)),28.5 °C,-19 kcal/mol
GCCACGCGAAAGCTGGGC (((..((....))..))),60 °C,-27 kcal/mol
GGTAGGGGAAACCTTGCC ((.(.((....)).).)),34.7 °C,-20.2 kcal/mol
GTGCGCGGAAACGTGCGC (.((.((....)).)).),59 °C,-25.9 kcal/mol
GTGTACGAAAGTAGTCAC ((((((....)))..))),30.9 °C,-12.2 kcal/mol
CGCATGAAAATGCG (((((....))))),67.6 °C,-24.9 kcal/mol
CGATGTCGGAAACGATCG (((..(((....)))))),36.2 °C,-17.3 kcal/mol
GGTATGGGAAACCATGTC (..((((....))))..),27.4 °C,-13.5 kcal/mol
GGGTATCGAAAGATCCC (((.(((....)))))),49.7 °C,-30.6 kcal/mol
GGTGGCGAAAGCCGTACC ((((((....)))..))),44.7 °C,-13.3 kcal/mol
GATCGCAAATGCGATC ((((((....)))))),68 °C,-40.5 kcal/mol
GGCTCAGGAAACCGAGCC (((((.(....).))))),54.5 °C,-49.1 kcal/mol
GCTATCGAAAGATTCAGC ((((((....)))..))),29.6 °C,-11.6 kcal/mol
CGCGCGGAAACGCAGGCG ((((((....)))..))),57.2 °C,-28.6 kcal/mol

Sequence,Tm [1],folding enthalpy [2]
GTGGTAGGAAACTGCTAC ((.(.((....)).).)),32.1 °C,-17.7 kcal/mol
GATCCTCCTCAGGATC ((((((....)))))),50.2 °C,-45.2 kcal/mol
GCGATTGGAAACAATCAC (.(((((....))))).),40 °C,-19.7 kcal/mol
GCAAACGAAAGTTTTGC ((((((....))).))),49.4 °C,-28.5 kcal/mol
GGACGGGCGAAAGCCTCC (((..(((....)))))),33.7 °C,-10.5 kcal/mol
GTAAGTCGAAAGACCTAC (((.(((....))).))),35.7 °C,-17 kcal/mol
GATCCACCGTGGATC ((((((...)))))),48.5 °C,-37.4 kcal/mol
GATCTTGGAGAAGATC ((((((....)))))),43.9 °C,-29.8 kcal/mol
GATCGTTAAGACGATC ((((((....)))))),55.4 °C,-43.2 kcal/mol
CCTACGAAAGTAGG (((((....))))),57 °C,-20.4 kcal/mol
GACATAGCGAAAGCTGTC (((..(((....)))))),47.1 °C,-20.5 kcal/mol
GGTTACCCGAAAGGGACC (((..(((....)))))),35.2 °C,-12.9 kcal/mol
GGCGATACGAAAGTAGCC (((..(((....)))))),49.5 °C,-23.3 kcal/mol
GATAGGCGAAAGCCGATC (((.(((....))).))),55.5 °C,-16.8 kcal/mol
GCGGCGTCCGC ((((...)))),59.9 °C,-14.7 kcal/mol
GATCCAGAGGTGGATC ((((((....)))))),47.8 °C,-28.5 kcal/mol
GCGCTCGAAAGAGCCGC ((((((....))).))),62.4 °C,-18.7 kcal/mol
GGATGCGAAAGCAGATCC ((((((....)))..))),45.6 °C,-16.1 kcal/mol
GTCGTAGAAATACGAC ((((((....)))))),56 °C,-38 kcal/mol
GTCCGCGAAAGCGTGGAC ((((((....)))..))),54.8 °C,-16.9 kcal/mol
GTAATCGGAAACGACTAC (((.(((....))).))),34.3 °C,-19.5 kcal/mol
GATCATGTCATGATC ((((((...)))))),51.3 °C,-32.5 kcal/mol
GTGGGAGCGAAAGCTCAC (((..(((....)))))),62.9 °C,-19.2 kcal/mol

Sequence,Tm [1],folding enthalpy [2]
GTGAAGGGAAACCTCCAC (((.(((....))).))),38.5 °C,-19.9 kcal/mol
GCGATTGATCGC ((((....)))),53.1 °C,-31.5 kcal/mol
GAATGCACGAAAGTGTTC (((..(((....)))))),23.1 °C,-8.75 kcal/mol
GCCGTTGGAAACGACGGC (((((.(....).))))),66.1 °C,-38 kcal/mol
GCGACACATCGC ((((....)))),50.3 °C,-24.2 kcal/mol
GGTTACGAAAGTAACC ((((((....)))))),67.5 °C,-34.7 kcal/mol
GCCCGACGAAAGTCCGGC (((.(((....))).))),51.8 °C,-30.7 kcal/mol
CTCACGAAAGTGAG (((((....))))),61 °C,-22.2 kcal/mol
GCTCTGCGAAAGCCGCGC ((.(.((....)).).)),39.4 °C,-15 kcal/mol
GCATTGCGAAAGCCACGC ((.(.((....)).).)),38.2 °C,-8.66 kcal/mol
GGCACGGGAAACCGTGTC (.(((((....))))).),59.2 °C,-34.6 kcal/mol
GGTGAAGGAAACTTCACC (((((((....))))))),63 °C,-42.6 kcal/mol
GGTGGCGAAAGCCGACC ((((((....))).))),59.6 °C,-17.6 kcal/mol
GAAGACGAAAGTCGTTTC ((((((....)))..))),35.3 °C,-12.1 kcal/mol
GCGTATGGAAACATGCGC (((.(((....))).))),57 °C,-38.2 kcal/mol
GCTGCACCGAAAGGTAGC (((..(((....)))))),49.2 °C,-13.4 kcal/mol
GTCAAGCGAAAGCTGAC (((.(((....)))))),58.6 °C,-25.6 kcal/mol
GACCACGGAAACATGGTC (((((.(....).))))),43.4 °C,-35.5 kcal/mol
GGTTAGCCGAAAGGCACC (((..(((....)))))),41.2 °C,-13.5 kcal/mol
GCTTAGCGAAAGCTCCGC ((..(((....)))..)),36 °C,-12.8 kcal/mol
GTCTCTCGAAAGAGCGAC (((.(((....))).))),46.3 °C,-25.6 kcal/mol
GAATTGGGAAACCAATTC (((((((....))))))),54 °C,-45 kcal/mol
GTCTAGGAAACTAGAC ((((((....)))))),50.8 °C,-39.2 kcal/mol
